Paper PMC10466730 (Cancer cell, 2023)
Like-named read-outs stand apart in the source and are kept apart here.

Key:
CK1α = CK1α (Homo sapiens, UniProt P48729+Q96SW2); assay: Western blot of CK1α in MOLM-13 cells; assay type: cell-based; conditions: for CK1α degradation (Western blot): MOLM-13
Procedure, shortened: (§1)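 MOLM-13 cells (1 × 10⁶) were treated 24 h with test compound diluted from DMSO stocks. Cells were pelleted, washed with PBS, lysed in Laemmli buffer by vortexing for 10 min, and boiled at 95 °C for 5 min. Lysates were resolved on 4–15% gradient SDS-PAGE, transferred to PVDF and immunoblotted with target-specific antibodies.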

IKZF2 = IKZF2 (Homo sapiens, UniProt Q96SW2+Q9UKS7); assay: Western blot of IKZF2 in MOLM-13 cells; assay type: cell-based; conditions: MOLM-13, 24 h
Procedure, shortened: as §1

MOLM-13 cells [1] = assay: Viability assay in MOLM-13 cells; assay type: cell-based, human; conditions: MOLM-13, 72 h; for cellular growth inhibition: unlike lenalidomide, Figure 1E; for IC50: Homo sapiens
Procedure, shortened: (§2)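 Human AML cell lines were plated at 10,000 cells per well with increasing test compound up to 100 μM for 72 h at 37 °C, 5% CO₂. CellTiter-Glo was added 1:1 for 15 min at room temperature and luminescence was read; MTT was used as an alternative read-out. Percent viability was fitted by non-linear regression to give IC50. Three independent experiments, triplicates.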

panel of AML cell lines = assay: Viability assay in a panel of AML cell lines; assay type: cell-based, human; conditions: AML cell lines with various oncogenic mutations, 72 h
Procedure, shortened: as §2

[2] = system: MOLM-13 and MOLM-14 cells; assay: Combination viability assay with other AML drugs; assay type: cell-based, human; conditions: 72 h
Procedure, shortened: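 MOLM-13 cells were co-treated with test compound plus midostaurin or cytarabine for 72 h. Viability was read by CellTiter-Glo luminescence. A representative of three independent experiments is shown, mean ± SEM of triplicates.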

[3] = system: normal bone marrow Crbn^I391V cells; assay: Viability assay in normal bone marrow Crbn^I391V cells; assay type: cell-based; conditions: Mus musculus, 72 h, read-out: IC50 (proliferation)
IKZF1(zinc finger 2)-GFP = IKZF1(zinc finger 2)-GFP (Homo sapiens, UniProt Q13422); assay: Flow cytometry degradation assay, HEK293T IKZF1; assay type: cell-based; conditions: HEK293T IKZF1(zinc finger 2)-GFP
MOLM-13 cells [4] = assay: Flow cytometry for apoptosis and differentiation in MOLM-13 cells; assay type: cell-based, human; conditions: MOLM-13, 10 nM and 100 nM, 2 days
Procedure, shortened: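 MOLM-13 cells were treated 48 h. For differentiation, cells were stained 20 min in the dark in 2% FBS RPMI for CD13-FITC/CD33-APC or CD14-FITC/CD11b-APC. Mean ± SEM of three experiments; Student's t test.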

MOLM-13 cells [5] = assay: Efficacy in NSG mice transplanted with MOLM-13 cells; assay type: in vivo; conditions: 50 mg/kg
[6] = system: MLL-AF9 leukemic bone marrow Crbn^I391V cells; assay: Viability assay in MLL-AF9 leukemic bone marrow Crbn^I391V cells; assay type: cell-based; conditions: Mus musculus, MLL-AF9, 72 h, read-out: IC50 (proliferation)
IKZF1 = IKZF1 (Homo sapiens, UniProt Q13422); assay: Western blot of IKZF1 in MOLM-13 cells; assay type: cell-based; conditions: MOLM-13, 24 h
Procedure, shortened: as §1

IKZF3 = IKZF3 (Homo sapiens, UniProt Q9UKT9); assay: Western blot of IKZF3 in MOLM-13 cells; assay type: cell-based; conditions: MOLM-13, 24 h
Procedure, shortened: as §1

[7] = system: MLL-AF9 Crbn^I391V leukemic cells; assay: Colony assay of MLL-AF9 Crbn^I391V leukemic cells; assay type: cell-based, mouse; conditions: 10 nM, M3434 methylcellulose
Procedure, shortened: (§3)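 Murine cells were plated on MethoCult M3434 methylcellulose with test compound: 500 sorted LSK cells from Crbn^I391V mice, or 1000 bone marrow cells from MLL-AF9 Crbn^I391V leukemic mice. Colonies were counted after 5 days and normalized. Cells came from n=3 mice. Mean ± SEM of biological replicates from two experiments.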

[8] = system: LSK cells from Crbn^I391V mice; assay: Colony assay of Crbn^I391V LSK cells; assay type: cell-based, mouse; conditions: 10 nM, M3434 methylcellulose
Procedure, shortened: as §3

IKZF4 = IKZF4 (Homo sapiens, UniProt Q9H2S9); assay: Western blot of IKZF4 in MOLM-13 cells; assay type: cell-based; conditions: MOLM-13, 24 h
Procedure, shortened: as §1

CK1α-GFP fusion protein = CK1α-GFP fusion protein (Homo sapiens, UniProt P48729+Q96SW2); assay: Flow cytometry degradation assay, HEK293T CK1α-GFP; assay type: cell-based; conditions: 5 h
MLL-AF9 Crbn^I391V cells [9] = assay: Pharmacodynamics in BL6 mice transplanted with MLL-AF9 Crbn^I391V cells; assay type: in vivo, mouse; conditions: single dose 50 mg/kg, 24 h and 72 h
MLL-AF9 Crbn^I391V cells [10] = assay: Flow cytometry for apoptosis and differentiation in MLL-AF9 Crbn^I391V cells; assay type: cell-based, mouse; conditions: 10 nM, 24 h post treatment, dependent on humanized CRBN
AML PDX#2 = assay: Efficacy in NSG mice transplanted with AML PDX; assay type: in vivo, mouse; conditions: AML PDX#2, DEG-35 vs DMSO
GSPT1 = GSPT1 (Homo sapiens, UniProt P15170+Q96SW2); assay: Western blot of endogenous GSPT1; assay type: cell-based; conditions: degradation at micromolar concentrations, Figure S2D
[11] = target: His-CULT and streptactin-CK1α (Homo sapiens, UniProt P48729+Q96SW2); assay: AlphaScreen ternary complex between CRBN and CK1α; assay type: binding; conditions: compared with lenalidomide
Procedure, shortened: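 CK1α–CRBN ternary complex by AlphaScreen in 1× AlphaScreen buffer (3× stock: 150 mM HEPES pH 7.4, 450 mM NaCl, 0.3% BSA, 0.03% Tween 20). Streptactin-CK1α (600 nM solution) and CULT (500 nM solution) were mixed with a 2-fold serial dilution of test compound in 3% DMSO/buffer, in triplicate, for 1 h at 25 °C. Streptactin acceptor and nickel chelate donor beads were then added for 1 h at 25 °C in the dark before reading.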

Pharmacokinetics in mice = assay type: in vivo, mouse; conditions: male, CD1, mouse, plasma, ip
Procedure, shortened: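 Single intraperitoneal doses in DMSO: one test compound at 5 or 50 mg/kg in male CD1 mice, another at 223 mg/kg in female Crbn^I391V mice. Plasma was collected at set times and compound levels were measured by HPLC.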

MOLM-13 cells [12] = assay: Quantitative global proteomics in MOLM-13 cells; assay type: cell-based, human; conditions: 50 nM, 2 h
CRBN = CRBN (Homo sapiens, UniProt Q96SW2); assay: HTR-FRET Cereblon binding assay
[13] = system: primary AML patient samples; assay: Colony assay of primary AML patient samples; assay type: cell-based, human; conditions: 10 nM, n = 8, compared to healthy adult bone marrow or cord blood cells
Procedure, shortened: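 Primary AML patient cells, normal bone marrow or cord blood CD34+ HSPCs were plated at 5000 cells on methylcellulose with test compound. Colonies were counted after 7 days and normalized to control. Mean ± SEM of samples from more than three experiments.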

GSPT1-GFP = GSPT1-GFP (Homo sapiens, UniProt P15170+Q96SW2); assay: Flow cytometry degradation assay, HEK293T GSPT1-GFP; assay type: cell-based
[14] = system: healthy bone marrow cells; assay: Viability assay in healthy bone marrow cells; assay type: cell-based; conditions: Homo sapiens, Bone marrow cell, 48 h, read-out: IC50 (viability)
Procedure, shortened: (§4)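 AML PDX cells or normal human bone marrow cells were plated at 10,000 cells per well with increasing test compound concentrations and cultured for 2 days at 37 °C, 5% CO₂. Viability was read by CellTiter-Glo luminescence or MTT absorbance, normalized to percent viability, and fitted by non-linear regression.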

AML PDX cells = assay: Viability assay in AML PDX cells; assay type: cell-based, human; conditions: read-out: IC50 (viability); two AML PDX samples, 2 days, Figure 5D
Procedure, shortened: as §4

MLL-AF9 Crbn^I391V cells [15] = assay: Efficacy in BL6 mice transplanted with MLL-AF9 Crbn^I391V cells; assay type: in vivo; conditions: 50 mg/kg
[16] = target: IKZF2(zinc finger 2)-GFP fusion protein (Homo sapiens, UniProt Q96SW2+Q9UKS7); assay: Flow cytometry degradation assay, HEK293T IKZF2; assay type: cell-based; conditions: HEK293T IKZF2(zinc finger 2)-GFP, 24 h

IKZF2, sequence (Q9UKS7 whole entry): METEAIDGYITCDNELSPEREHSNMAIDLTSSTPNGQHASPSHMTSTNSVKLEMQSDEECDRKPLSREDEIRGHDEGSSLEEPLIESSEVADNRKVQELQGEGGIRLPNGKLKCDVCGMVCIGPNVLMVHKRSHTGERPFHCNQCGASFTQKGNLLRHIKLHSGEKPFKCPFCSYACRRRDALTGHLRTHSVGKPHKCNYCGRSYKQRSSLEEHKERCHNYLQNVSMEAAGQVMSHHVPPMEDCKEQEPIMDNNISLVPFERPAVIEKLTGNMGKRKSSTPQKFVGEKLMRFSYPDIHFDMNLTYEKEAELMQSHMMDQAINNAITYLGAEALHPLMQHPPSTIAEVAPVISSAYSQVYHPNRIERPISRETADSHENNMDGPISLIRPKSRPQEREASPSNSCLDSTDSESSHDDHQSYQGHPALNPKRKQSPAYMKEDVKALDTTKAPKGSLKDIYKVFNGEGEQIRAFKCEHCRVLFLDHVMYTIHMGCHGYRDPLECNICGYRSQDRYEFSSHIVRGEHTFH
IKZF2, sequence (Q96SW2 whole entry): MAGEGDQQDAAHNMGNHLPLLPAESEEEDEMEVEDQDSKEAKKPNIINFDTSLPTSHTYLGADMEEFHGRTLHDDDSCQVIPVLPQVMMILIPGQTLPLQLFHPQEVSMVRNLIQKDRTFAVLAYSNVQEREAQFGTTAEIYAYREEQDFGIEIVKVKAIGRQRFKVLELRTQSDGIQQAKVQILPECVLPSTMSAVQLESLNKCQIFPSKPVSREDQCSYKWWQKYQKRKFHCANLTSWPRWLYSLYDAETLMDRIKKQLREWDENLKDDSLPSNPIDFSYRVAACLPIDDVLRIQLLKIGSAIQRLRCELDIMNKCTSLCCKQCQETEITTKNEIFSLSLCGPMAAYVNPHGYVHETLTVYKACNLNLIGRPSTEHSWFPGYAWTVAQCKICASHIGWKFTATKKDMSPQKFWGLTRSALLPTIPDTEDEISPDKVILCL
IKZF2, sequence (Q16531 whole entry partner): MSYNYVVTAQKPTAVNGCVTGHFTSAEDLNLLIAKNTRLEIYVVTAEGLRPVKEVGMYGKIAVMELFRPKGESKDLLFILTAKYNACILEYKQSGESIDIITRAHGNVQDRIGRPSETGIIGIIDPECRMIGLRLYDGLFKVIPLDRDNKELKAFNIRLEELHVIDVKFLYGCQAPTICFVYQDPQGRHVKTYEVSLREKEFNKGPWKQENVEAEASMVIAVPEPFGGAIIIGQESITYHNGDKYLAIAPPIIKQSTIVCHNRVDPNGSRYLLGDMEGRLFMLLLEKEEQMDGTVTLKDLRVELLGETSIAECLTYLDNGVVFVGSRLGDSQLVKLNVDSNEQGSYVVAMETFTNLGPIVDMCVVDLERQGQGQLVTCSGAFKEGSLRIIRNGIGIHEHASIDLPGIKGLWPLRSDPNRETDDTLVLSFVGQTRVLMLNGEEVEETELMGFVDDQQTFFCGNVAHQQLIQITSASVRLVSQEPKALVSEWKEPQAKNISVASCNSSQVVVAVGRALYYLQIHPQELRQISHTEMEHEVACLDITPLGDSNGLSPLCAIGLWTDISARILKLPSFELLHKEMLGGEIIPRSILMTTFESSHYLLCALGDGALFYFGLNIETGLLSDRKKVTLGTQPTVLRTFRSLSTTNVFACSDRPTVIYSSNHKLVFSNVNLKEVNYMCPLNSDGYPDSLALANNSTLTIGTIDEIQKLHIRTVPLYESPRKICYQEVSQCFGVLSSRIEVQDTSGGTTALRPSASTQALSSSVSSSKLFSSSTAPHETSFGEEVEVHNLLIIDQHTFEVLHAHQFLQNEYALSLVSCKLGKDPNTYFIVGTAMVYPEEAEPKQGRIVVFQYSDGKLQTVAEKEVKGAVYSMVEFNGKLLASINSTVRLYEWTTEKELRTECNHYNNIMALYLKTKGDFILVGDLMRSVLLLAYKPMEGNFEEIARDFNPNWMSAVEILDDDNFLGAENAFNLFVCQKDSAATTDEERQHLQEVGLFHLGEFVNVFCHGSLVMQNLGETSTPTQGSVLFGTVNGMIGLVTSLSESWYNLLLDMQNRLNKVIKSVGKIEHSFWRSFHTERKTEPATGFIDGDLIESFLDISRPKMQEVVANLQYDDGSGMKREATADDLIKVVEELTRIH
CK1α, sequence (P48729 whole entry): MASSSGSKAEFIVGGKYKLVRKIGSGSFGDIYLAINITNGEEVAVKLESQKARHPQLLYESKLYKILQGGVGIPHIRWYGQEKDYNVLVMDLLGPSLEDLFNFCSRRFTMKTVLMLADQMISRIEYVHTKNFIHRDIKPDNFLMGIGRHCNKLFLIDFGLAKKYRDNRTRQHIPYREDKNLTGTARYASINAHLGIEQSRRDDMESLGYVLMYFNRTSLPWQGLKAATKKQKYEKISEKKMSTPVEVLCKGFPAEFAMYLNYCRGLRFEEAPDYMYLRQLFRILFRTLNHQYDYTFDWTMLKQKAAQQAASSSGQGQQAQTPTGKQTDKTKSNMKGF
CK1α, sequence (Q96SW2 whole entry): as the sequence (Q96SW2 whole entry) above
CK1α, sequence (Q16531 whole entry partner): as the sequence (Q16531 whole entry partner) above
CRBN, sequence (Q96SW2 whole entry): as the sequence (Q96SW2 whole entry) above
His-CULT and streptactin-CK1α, sequence (Q96SW2 318-426 limits assumed): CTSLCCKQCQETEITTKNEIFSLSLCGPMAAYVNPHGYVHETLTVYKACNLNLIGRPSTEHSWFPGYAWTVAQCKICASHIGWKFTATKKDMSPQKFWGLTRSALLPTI
His-CULT and streptactin-CK1α, sequence (P48729 whole entry): as the sequence (P48729 whole entry) above

Compound: COc1ccc2cc(CNc3ccc4c(c3)CN(C3CCC(=O)NC3=O)C4=O)ccc2c1 (stereo not drawn) [CH2-DEG-35, 3-(5-(((6-methoxynaphthalen-2-yl)methyl)amino)-1-oxoisoindolin-2-yl)piperidine-2,6-dione]
- CK1α degradation (Western blot) (CK1α): but not CH2-DEG-35 efficiently degraded

Compound: O=C1CCC(N2Cc3cc(NC(=O)c4ccc5ccccc5c4)ccc3C2=O)C(=O)N1 (stereo not drawn) [DEG-9, N-(2-(2,6-dioxopiperidin-3-yl)-1-oxoisoindolin-5-yl)-2-naphthamide]
- IKZF2 degradation (Western blot) (IKZF2): dose-dependent degradation
- cellular growth inhibition (MOLM-13 cells [1]): inhibited cellular growth

Compound: COc1ccc2cc(C(=O)Nc3ccc4c(c3)CN(C3CCC(=O)NC3=O)C4=O)ccc2c1 (stereo not drawn) [DEG-35, N-(2-(2,6-dioxopiperidin-3-yl)-1-oxoisoindolin-5-yl)-6-methoxy-2-naphthamide]
- IC50 values (growth) (panel of AML cell lines): single digit nM to low μM
- sensitivity to DEG-35 on co-treatment with cytarabine [2]: more sensitive
- sensitivity to DEG-35 on co-treatment with midostaurin [2]: more sensitive
- IC50 [3]: 100 nM
- DCmax IKZF1-GFP (IKZF1(zinc finger 2)-GFP): 12%
- CK1α degradation (Western blot) (CK1α): efficiently degraded CK1α
- concentrations depleting CK1α (as low as) (CK1α; MOLM-13, 24 h, Western blot): 1 to 10 nM
- apoptosis induction and myeloid differentiation (MOLM-13 cells [4]): significant dose-dependent apoptosis induction and myeloid differentiation
- body weight (MOLM-13 cells [5]): without overt weight loss
- disease burden (spleen and liver weights) (MOLM-13 cells [5]): decreased spleen and liver weights
- survival (MOLM-13 cells [5]; vs DMSO): significantly prolonged survival
- IC50 [6]: 9.2 nM
- activity against IKZF1 (Western blot) (IKZF1): limited activity
- activity against IKZF3 (Western blot) (IKZF3): limited activity
- reduction of colonies [7]: half
- LSK derived colonies [8]: not affected
- activity against IKZF4 (Western blot) (IKZF4): limited activity
- DCmax CK1α (CK1α-GFP fusion protein): 84%
- degradation of CK1α and IKZF2 in leukemic cells from bone marrow and spleen (MLL-AF9 Crbn^I391V cells [9]): efficient degradation of CK1α and IKZF2
- apoptosis and myeloid differentiation (MLL-AF9 Crbn^I391V cells [10]): resulted in apoptosis and myeloid differentiation at nanomolar concentrations
- survival (AML PDX#2): significant prolonged survival
- endogenous GSPT1 degradation (Western blot) (GSPT1): limited degradation at nanomolar concentrations
- ternary complex between CRBN and CK1α [11]: significantly stronger ternary complex
- half-life (Pharmacokinetics in mice): 2.5 h
- CK1α rank in global proteomics (MOLM-13 cells [12]): most significantly downregulated protein
- Kd (CRBN): 473 nM
- IKZF2 degradation (Western blot) (IKZF2): efficiently degraded IKZF2
- colony formation [13]: reduced colony formation
- DCmax GSPT1-GFP (GSPT1-GFP): 24%
- IC50 [14]: 15.7 nM
- IC50 (AML PDX cells): 5.2 nM
- IC50 (MOLM-13 cells [1]; read-out: IC50 (cell viability)): 5 nM
- IC50 (MOLM-13 cells [1]; read-out: IC50 (viability)): 5.7 nM
- cellular growth inhibition (MOLM-13 cells [1]): inhibited cellular growth
- body weight (MLL-AF9 Crbn^I391V cells [15]): without overt weight loss
- leukemia progression (MLL-AF9 Crbn^I391V cells [15]; vs DMSO): delayed leukemia progression
- DCmax IKZF2 [16]: 92%

Compound: COc1ccc2cc(C(=O)Nc3ccc4c(c3)CN(C3CCC(=O)N(C)C3=O)C4=O)ccc2c1 (stereo not drawn) [Me-DEG-35, 6-methoxy-N-(2-(1-methyl-2,6-dioxopiperidin-3-yl)-1-oxoisoindolin-5-yl)-2-naphthamide]
- CK1α degradation (Western blot) (CK1α): rescued IKZF2 and CK1α degradation
- IKZF2 degradation (Western blot) (IKZF2): rescued IKZF2 and CK1α degradation
